Experimental data collected from several papers.
Compare with care: the assays were run in different laboratories.
OPRK1: Kappa-type opioid receptor (OPRK1, Homo sapiens, UniProt P41145)

Structure (SMILES) | target | observed | technique | setting | Ki [nM]
Oc1ccc2c3c1O[C@H]1c4ncc(-c5ccccc5)cc4C[C@@]4(OCCCc5cccnc5)[C@@H](C2)N(CC2CC2)CC[C@]314 | OPRK1 | cell-free assay |  |  | 5.3
COc1ccsc1CNCC[C@@]1(c2ccccn2)CCOC2(CCCC2)C1 | OPRK1 | cell-free assay |  |  | 2700
Cc1cc(O)cc(C)c1C[C@H](N)C(=O)N1CCc2ccc(Cc3ccccc3N)cc2C1 | OPRK1 | ligand displacement | radioligand | cell membranes | 25
C[C@@H](NC(=O)[C@@H](N)Cc1ccc(O)cc1)C(=O)NCC(=O)N[C@@H](Cc1ccccc1)C(=O)N(C)CCC[C@@]1(c2ccc(F)cc2)OCc2cc(C#N)ccc21 | OPRK1 | cell-free assay |  |  | 86
C[C@H]1[C@H]2Cc3ccc(O)cc3[C@]1(C)CCN2CC1CC1 | Kappa-type opioid receptor (OPRK1, Homo sapiens, UniProt P41145, I135L) | cell-free assay |  |  | 2.95
Cc1cc(O)cc(C)c1C[C@H](N)C(=O)N1CCc2ccc(Cc3ccc([N+](=O)[O-])cc3)cc2C1 | OPRK1 | ligand displacement | radioligand | cell membranes | 22
CCCC[C@@H](NC(=O)[C@@H](N)Cc1ccc(O)cc1)C(=O)NCC(=O)N[C@@H](Cc1ccc(F)cc1)C(=O)N(C)CCC[C@@]1(c2ccc(F)cc2)OCc2cc(C#N)ccc21 | OPRK1 | cell-free assay |  |  | 68
CC[C@H](C)[C@H](NC(=O)[C@H](CCCNC(=N)N)NC(=O)[C@H](CC(C)C)NC(=O)[C@@H](N)Cc1ccccc1)C(=O)N[C@@H](CCCNC(=N)N)C(=O)N1CCC[C@H]1C(=O)N[C@@H](CCCCN)C(=O)O | OPRK1 | ligand displacement | radioligand |  | > 10000
C[C@@H](NC(=O)[C@@H](N)Cc1ccc(O)cc1)C(=O)NCC(=O)N[C@@H](Cc1ccc(Cl)cc1)C(=O)N(C)CCC[C@@]1(c2ccc(F)cc2)OCc2cc(C#N)ccc21 | OPRK1 | cell-free assay |  |  | 43
Cc1ccc(Cc2ccc3c(c2)CN(C(=O)[C@@H](N)Cc2c(C)cc(O)cc2C)CC3)cc1 | OPRK1 | ligand displacement | radioligand | cell membranes | 233
CN[C@]1(c2ccccc2Cl)CCCCC1=O | OPRK1 | ligand displacement | radioligand |  | 8500
Cc1cc(O)cc(C)c1C[C@H](N)C(=O)N1CCc2ccc(Cc3ccccc3[N+](=O)[O-])cc2C1 | OPRK1 | ligand displacement | radioligand | cell membranes | 2.6
Fc1ccccc1CC(c1ccccc1)N1CCCC1 (centres unmarked) | OPRK1 | ligand displacement | radioligand |  | 642
CC(=O)Nc1ccccc1-c1cnc2c(c1)C[C@@]1(OCCCc3ccccc3)[C@H]3Cc4ccc(O)c5c4[C@@]1(CCN3CC1CC1)[C@H]2O5 | OPRK1 | cell-free assay |  |  | 13.5
